From article PMC4809803 (Oncogene, 2015)

Columns and labels:
[1] = tested on: HCD-57 cells expressing FLT3-ITD; assay: XTT cell viability assay, transformed HCD-57; format: cell-based, murine; conditions: 48 hours
[2] = tested on: HCD-57 cells expressing FLT3-D835Y; assay: XTT cell viability assay, transformed HCD-57; format: cell-based, murine; conditions: 48 hours
[3] = tested on: HCD-57 cells expressing FLT3-D835H; assay: XTT cell viability assay, transformed HCD-57; format: cell-based, murine; conditions: 48 hours
parent HCD-57 cells [4] = assay: XTT cell viability assay, parent HCD-57; format: cell-based, murine; conditions: 48 hours, with EPO
[5] = tested on: FLT3 signaling in FLT3-ITD-transformed HCD-57 cells; assay: Cell signaling western blot; format: cell-based, murine; conditions: 3 hours
How it was run: (§1)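 EPO-independent retrovirally transformed HCD-57 cells were treated with the indicated inhibitor concentrations for 3 h. They were lysed in whole-cell buffer (25 mM β-glycerophosphate pH 7.3, EDTA/EGTA, 1% Triton X-100, 0.1 M NaCl, 1 mM vanadate, protease inhibitors) and cleared at 13 000×g. Equal total protein was run on SDS gels and immunoblotted for pFLT3 (pY591), pERK1/2 (pT202/pY204), pAKT (pS473), total FLT3/ERK/AKT and GAPDH.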

[6] = tested on: FLT3 signaling in FLT3-D835Y-transformed HCD-57 cells; assay: Cell signaling western blot; format: cell-based, murine; conditions: 3 hours
How it was run: as §1

[7] = tested on: FLT3-ITD-transformed HCD-57 cells; assay: Apoptosis assay, annexin V and propidium iodide; format: cell-based, murine; conditions: 100 and 500 nM, 24 hours
[8] = tested on: FLT3-D835Y-transformed HCD-57 cells; assay: Apoptosis assay, annexin V and propidium iodide; format: cell-based, murine; conditions: 100 and 500 nM, 24 hours
parent HCD-57 cells [9] = assay: Apoptosis assay, annexin V and propidium iodide; format: cell-based, murine; conditions: 100 and 500 nM, 24 hours, cultured with EPO
[10] = tested on: FLT3-ITD-transformed HCD-57 cells; assay: Cell cycle analysis, propidium iodide; format: cell-based, murine; conditions: 100 and 500 nM, 24 hours
[11] = tested on: FLT3-D835Y-transformed HCD-57 cells; assay: Cell cycle analysis, propidium iodide; format: cell-based, murine; conditions: 100 and 500 nM, 24 hours
[12] = tested on: HCD-57 cells transformed with JAK2V617F; conditions: XTT, 48 hours

In the case of `CNC(=O)c1cc(Oc2ccc(NC(=O)Nc3ccc(Cl)c(C(F)(F)F)c3)cc2)ccn1` [sorafenib], the “effect on cell growth/viability” value [1] is reported as “strongly inhibited”, the “effect on cell growth/viability” value [2] is reported as “far less active” and the “effect on cell growth/viability” value [3] is reported as “far less active”. For the same compound, the “effect on cell viability” value (parent HCD-57 cells [4]) was “far less active”, the “phosphorylation of FLT3, ERK and Akt” value [5] was “strong inhibitory effect” and the “phosphorylation of FLT3, ERK and Akt” value [6] was “much less effective”. The “percentage of apoptotic and necrotic cells” value [7] was “potent to induce apoptosis and necrosis”, the “percentage of apoptotic and necrotic cells” value [8] was “no effect” and the apoptosis (parent HCD-57 cells [9]) was “neither JI6 nor sorafenib displayed significant effects”. For the same compound, the “cell cycle distribution (G1, S+G2)” value [10] was “exhibited such an effect only on the FLT3-ITD cells”, the “cell cycle distribution (G1, S+G2)” value [11] was “exhibited such an effect only on the FLT3-ITD cells” and the “effect on cell viability” value [12] was “far less active”.
